Values belong to the molecule of their own block, whether it stands above or below them. Active and inactive are the calls of the source. No cut-off for these calls is given here.
What was measured:
Type in all cases: functional
Escherichia coli = assay: Antibacterial activity against Escherichia coli MTCC 443 assessed as bacterial growth inhibition by microdilution method
In short: (§1)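 Broth microdilution against Gram-positive and Gram-negative strains. The endpoint is the minimal inhibitory concentration, in µg/ml.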

Saccharomyces cerevisiae [1] = assay: Antifungal activity against Saccharomyces cerevisiae MTCC 1344 assessed as zone of inhibition at 18.3 uM incubated for 2 days by cross streak plate method; settings: MTCC 1344, 48 h, time 2 day, read-out: IZ
In short: (§2)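 Fungal strain (A. niger MTCC 404 or S. cerevisiae MTCC 1344) was incubated with the compound for 2 days at 37 °C. Growth inhibition was then assessed by the cross streak plate method.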

[2] = Antioxidant activity assessed as DPPH radical scavenging activity
Pseudomonas aeruginosa = assay: Antibacterial activity against Pseudomonas aeruginosa MTCC 424 assessed as bacterial growth inhibition by microdilution method; in short: as §1
Aspergillus niger [3] = assay: Antifungal activity against Aspergillus niger MTCC 404 assessed as zone of inhibition at 36.6 uM incubated for 2 days by cross streak plate method; settings: MTCC 404, 48 h, time 2 day, read-out: IZ; in short: as §2
Aspergillus niger [4] = assay: Antifungal activity against Aspergillus niger MTCC 404 assessed as zone of inhibition at 27.5 uM incubated for 2 days by cross streak plate method; settings: MTCC 404, 48 h, time 2 day, read-out: IZ; in short: as §2
Staphylococcus aureus = assay: Antibacterial activity against Staphylococcus aureus MTCC 96 assessed as bacterial growth inhibition by microdilution method; in short: as §1
Saccharomyces cerevisiae [5] = assay: Antifungal activity against Saccharomyces cerevisiae MTCC 1344 assessed as zone of inhibition at 27.5 uM incubated for 2 days by cross streak plate method; settings: MTCC 1344, 48 h, time 2 day, read-out: IZ; in short: as §2
Bacillus subtilis = assay: Antibacterial activity against Bacillus subtilis MTCC 441 assessed as bacterial growth inhibition by microdilution method; in short: as §1
Aspergillus niger [6] = assay: Antifungal activity against Aspergillus niger MTCC 404 assessed as zone of inhibition at 18.3 uM incubated for 2 days by cross streak plate method; settings: MTCC 404, 48 h, time 2 day, read-out: IZ; in short: as §2
Saccharomyces cerevisiae [7] = assay: Antifungal activity against Saccharomyces cerevisiae MTCC 1344 assessed as zone of inhibition at 36.6 uM incubated for 2 days by cross streak plate method; settings: MTCC 1344, 48 h, time 2 day, read-out: IZ
In short: (§3)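 S. cerevisiae MTCC 1344 cultures were incubated for 2 days at 37 °C and then tested by the cross streak plate method.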

Saccharomyces cerevisiae [8] = assay: Antifungal activity against Saccharomyces cerevisiae MTCC 1344 assessed as zone of inhibition at 16.8 uM incubated for 2 days by cross streak plate method; settings: MTCC 1344, 48 h, time 2 day, read-out: IZ; in short: as §2
Aspergillus niger [9] = assay: Antifungal activity against Aspergillus niger MTCC 404 assessed as zone of inhibition at 33.7 uM incubated for 2 days by cross streak plate method; settings: MTCC 404, 48 h, time 2 day, read-out: IZ; in short: as §2
Aspergillus niger [10] = assay: Antifungal activity against Aspergillus niger MTCC 404 assessed as zone of inhibition at 25.2 uM incubated for 2 days by cross streak plate method; settings: MTCC 404, 48 h, time 2 day, read-out: IZ; in short: as §2
Saccharomyces cerevisiae [11] = assay: Antifungal activity against Saccharomyces cerevisiae MTCC 1344 assessed as zone of inhibition at 33.7 uM incubated for 2 days by cross streak plate method; settings: MTCC 1344, 48 h, time 2 day, read-out: IZ; in short: as §3
Saccharomyces cerevisiae [12] = assay: Antifungal activity against Saccharomyces cerevisiae MTCC 1344 assessed as zone of inhibition at 25.2 uM incubated for 2 days by cross streak plate method; settings: MTCC 1344, 48 h, time 2 day, read-out: IZ; in short: as §2
Aspergillus niger [13] = assay: Antifungal activity against Aspergillus niger MTCC 404 assessed as zone of inhibition at 16.8 uM incubated for 2 days by cross streak plate method; settings: MTCC 404, 48 h, time 2 day, read-out: IZ; in short: as §2
Saccharomyces cerevisiae [14] = assay: Antifungal activity against Saccharomyces cerevisiae MTCC 1344 assessed as zone of inhibition at 15.9 uM incubated for 2 days by cross streak plate method; settings: MTCC 1344, 48 h, time 2 day, read-out: IZ; in short: as §2
Saccharomyces cerevisiae [15] = assay: Antifungal activity against Saccharomyces cerevisiae MTCC 1344 assessed as zone of inhibition at 23.9 uM incubated for 2 days by cross streak plate method; settings: MTCC 1344, 48 h, time 2 day, read-out: IZ; in short: as §2
Aspergillus niger [16] = assay: Antifungal activity against Aspergillus niger MTCC 404 assessed as zone of inhibition at 31.8 uM incubated for 2 days by cross streak plate method; settings: MTCC 404, 48 h, time 2 day, read-out: IZ; in short: as §2
Aspergillus niger [17] = assay: Antifungal activity against Aspergillus niger MTCC 404 assessed as zone of inhibition at 15.9 uM incubated for 2 days by cross streak plate method; settings: MTCC 404, 48 h, time 2 day, read-out: IZ; in short: as §2
Saccharomyces cerevisiae [18] = assay: Antifungal activity against Saccharomyces cerevisiae MTCC 1344 assessed as zone of inhibition at 31.8 uM incubated for 2 days by cross streak plate method; settings: MTCC 1344, 48 h, time 2 day, read-out: IZ; in short: as §2
Aspergillus niger [19] = assay: Antifungal activity against Aspergillus niger MTCC 404 assessed as zone of inhibition at 23.9 uM incubated for 2 days by cross streak plate method; settings: MTCC 404, 48 h, time 2 day, read-out: IZ; in short: as §2

MIC (Escherichia coli): 10 µg/mL
MIC (Pseudomonas aeruginosa): 8.7 µg/mL
MIC (Staphylococcus aureus): 8.9 µg/mL
MIC (Bacillus subtilis): 4 µg/mL
Compound: O=C(Sc1nnc(-c2ccccc2OCc2cn(-c3ccccc3)nn2)n1Cc1ccccc1)c1ccccc1
zone of inhibition at 18.3 µM (Saccharomyces cerevisiae [1]): 6 mm
Activity [2]: inactive
zone of inhibition at 36.6 µM (Aspergillus niger [3]): 7 mm
zone of inhibition at 27.5 µM (Aspergillus niger [4]): 6.8 mm
zone of inhibition at 27.5 µM (Saccharomyces cerevisiae [5]): 6.8 mm
zone of inhibition at 18.3 µM (Aspergillus niger [6]): 5.5 mm
zone of inhibition at 36.6 µM (Saccharomyces cerevisiae [7]): 6.7 mm

MIC (Escherichia coli): 10 µg/mL
MIC (Pseudomonas aeruginosa): 9 µg/mL
MIC (Staphylococcus aureus): 9.7 µg/mL
MIC (Bacillus subtilis): 5.2 µg/mL
Compound: O=C(CSc1nnc(-c2ccccc2OCc2cn(-c3ccc(Cl)cc3)nn2)n1Cc1ccccc1)c1ccccc1
zone of inhibition at 16.8 µM (Saccharomyces cerevisiae [8]): 5.8 mm
zone of inhibition at 33.7 µM (Aspergillus niger [9]): 8.2 mm
zone of inhibition at 25.2 µM (Aspergillus niger [10]): 8 mm
zone of inhibition at 33.7 µM (Saccharomyces cerevisiae [11]): 7 mm
zone of inhibition at 25.2 µM (Saccharomyces cerevisiae [12]): 5.7 mm
Activity [2]: inactive
zone of inhibition at 16.8 µM (Aspergillus niger [13]): 6 mm

MIC (Escherichia coli): > 40.8 µg/mL
MIC (Pseudomonas aeruginosa): 7.5 µg/mL
MIC (Staphylococcus aureus): 8 µg/mL
MIC (Bacillus subtilis): 4.1 µg/mL
Compound: O=C(CSc1nnc(-c2ccccc2OCc2cn(-c3ccccc3)nn2)n1Cc1ccccc1)c1cccc(Cl)c1
zone of inhibition at 15.9 µM (Saccharomyces cerevisiae [14]): 1.5 mm
Activity [2]: inactive
zone of inhibition at 23.9 µM (Saccharomyces cerevisiae [15]): 2 mm
zone of inhibition at 31.8 µM (Aspergillus niger [16]): 3 mm
zone of inhibition at 15.9 µM (Aspergillus niger [17]): 2 mm
zone of inhibition at 31.8 µM (Saccharomyces cerevisiae [18]): 3 mm
zone of inhibition at 23.9 µM (Aspergillus niger [19]): 2 mm

Source: ChEMBL document CHEMBL4814044, “Design and synthesis, biological evaluation of bis-(1,2,3- and 1,2,4)-triazole derivatives as potential antimicrobial and antifungal agents” (2021)
